Measured values as given in ChEMBL document CHEMBL4364253, “Application of Dually Activated Michael Acceptor to the Rational Design of Reversible Covalent Inhibitor for Enterovirus 71 3C Protease” (J Med Chem, 2019).
Activity calls are given as the source filed them.

Experiments:
Enterovirus A71 [1] = test: Irreversible covalent inhibition of Enterovirus 71 3C protease at 64 uM using NMA-IEALFQGPPK(DNP)FR as substrate and measured for 1 to 1.5 hrs by fluorescence method
Enterovirus A71 [2] = test: Binding affinity to Enterovirus 71 3C protease assessed as enzyme-compound covalent adduct formation via Cys147 residue by measuring ratio of peak intensity of covalently modified to unmodified protein at 10 equivalent after 30 mins by HPLC-ESI/MS analysis
How it was run: (§1)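 Recombinant EV71 3C protease (40 µM) incubated with inhibitor at 30 °C in 50 mM Tris, 150 mM NaCl, 1 mM EDTA-2Na, pH 7.0. Free inhibitor and salts removed by three ultrafiltration washes with water (10 kDa cutoff). Analysis by HPLC-ESI-Orbitrap MS with 0.1% formic acid water/acetonitrile mobile phases. Spectra deconvoluted; modification given as adduct-to-unmodified protein peak intensity ratio (I_add/I_pro).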

Enterovirus A71 [3] = test: Binding affinity to Enterovirus 71 3C protease assessed as enzyme-compound covalent adduct formation via Cys147 residue by measuring ratio of peak intensity of covalently modified to unmodified protein at 20 equivalent after 1 hr by HPLC-ESI/MS analysis; how it was run: as §1
Enterovirus A71 [4] = test: Antiviral activity against pseudotyped Enterovirus A71 infected in human muscular rhabdomyosarcoma cells treated prior to viral infection and measured after 24 hrs by luminescence method; assay type: functional, organism-based; conditions: Enterovirus A
RD [5] = test: Cytotoxicity against human RD cells at 33 uM after 24 hrs by WST-1 assay; assay type: cell-based
RD [6] = test: Cytotoxicity against human RD cells at 100 uM after 24 hrs by WST-1 assay relative to control; assay type: cell-based
Enterovirus A71 [7] = test: Binding affinity to Enterovirus 71 3C protease assessed as enzyme-compound covalent adduct formation via Cys147 residue by measuring ratio of peak intensity of covalently modified to unmodified protein at 10 to 20 equivalent after 1 hr by HPLC-ESI/MS analysis; how it was run: as §1
[8] = target: Chymotrypsinogen A (Bos taurus) (UniProt P00766); test: Inhibition of bovine pancreas alpha-chymotrypsin at 50 uM after 30 mins using N-Succinyl-L-phenylalanine- p-nitroanilide measured for 30 mins
Enterovirus A71 [9] = test: Antiviral activity against pseudotyped FY Enterovirus A71 harboring luciferase reporter gene infected in HEK-293T cells in presence of ethanolamine by Bright-Glo Luciferase Assay; assay type: functional, organism-based
Enterovirus A71 [10] = test: Reversible inhibition of Enterovirus 71 3C protease assessed as recovery of enzyme activity at 10 to 20 equivalent using peptide substrate pre-incubated for 1 hr followed by dialysis and subsequent substrate addition measured up to 72 hrs relative to control; parameters: scale not given: the % may be the effect or the level left
[11] = target: T1, Calpain-1 catalytic subunit (Homo sapiens) (UniProt P07384); test: Inhibition of human Calpain1 at 50 uM using Ac-LLY-AFC as substrate preincubated for 5 mins followed by substrate addition and measured after 10 mins by fluorescence method relative to control
T1 sequence (whole entry): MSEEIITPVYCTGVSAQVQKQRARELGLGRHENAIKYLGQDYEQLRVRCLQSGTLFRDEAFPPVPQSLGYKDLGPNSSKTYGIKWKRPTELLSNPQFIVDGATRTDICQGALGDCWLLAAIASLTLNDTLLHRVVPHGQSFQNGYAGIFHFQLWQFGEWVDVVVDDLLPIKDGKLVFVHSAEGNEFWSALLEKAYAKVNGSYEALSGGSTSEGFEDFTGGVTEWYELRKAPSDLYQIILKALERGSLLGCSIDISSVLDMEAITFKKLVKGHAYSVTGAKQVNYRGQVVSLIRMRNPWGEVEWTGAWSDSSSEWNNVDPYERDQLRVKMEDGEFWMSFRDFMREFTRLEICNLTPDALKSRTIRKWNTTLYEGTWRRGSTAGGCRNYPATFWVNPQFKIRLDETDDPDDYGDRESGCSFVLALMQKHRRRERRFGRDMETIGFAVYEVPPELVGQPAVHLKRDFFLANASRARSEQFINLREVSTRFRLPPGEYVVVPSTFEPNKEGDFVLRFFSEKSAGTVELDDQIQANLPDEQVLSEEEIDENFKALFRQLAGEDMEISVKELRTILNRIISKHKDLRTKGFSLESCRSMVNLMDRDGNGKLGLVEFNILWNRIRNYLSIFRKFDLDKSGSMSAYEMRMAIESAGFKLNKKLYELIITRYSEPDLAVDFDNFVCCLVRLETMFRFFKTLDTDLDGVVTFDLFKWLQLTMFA

Enterovirus A71 [12] = test: Inhibition of Enterovirus 71 3C protease in presence of lysine
Enterovirus A71 [13] = test: Inhibition of Enterovirus 71 3C protease in presence of glutathione
[14] = Reversible inhibition of Enterovirus 71 3C protease assessed as overall inhibition constant using NMA-IEALFQGPPK(DNP)FR as substrate pre-incubated for 30 mins followed by substrate addition and measured over 30 mins by fluorescence method; parameters: species or system Enterovirus A71
[15] = target: T2, Cathepsin K (Homo sapiens) (UniProt P43235); test: Inhibition of human Cathepsin K at 50 uM using Ac-LR-AFC as substrate preincubated for 10 to 15 mins followed by substrate addition and measured for 30 to 60 mins by fluorescence method relative to control
T2 sequence (whole entry): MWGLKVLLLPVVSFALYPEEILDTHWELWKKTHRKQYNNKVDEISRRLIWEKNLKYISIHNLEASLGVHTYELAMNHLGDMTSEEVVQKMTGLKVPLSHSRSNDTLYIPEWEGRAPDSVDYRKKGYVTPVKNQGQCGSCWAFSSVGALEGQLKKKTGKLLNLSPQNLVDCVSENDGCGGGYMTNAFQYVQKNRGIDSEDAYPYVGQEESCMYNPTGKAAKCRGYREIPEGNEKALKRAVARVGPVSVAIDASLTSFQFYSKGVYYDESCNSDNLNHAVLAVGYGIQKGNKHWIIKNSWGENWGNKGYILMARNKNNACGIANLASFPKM

Enterovirus A71 [16] = test: Antiviral activity against pseudotyped FY Enterovirus A71 harboring luciferase reporter gene infected in HEK-293T cells in presence of glutathione by Bright-Glo Luciferase Assay; assay type: functional, organism-based
Enterovirus A71 [17] = test: Reversible inhibition of Enterovirus 71 3C protease assessed as recovery of enzyme activity at 10 to 20 equivalent using peptide substrate pre-incubated for 1 hr followed by dilution prior to substrate addition using ultra-filtered sample relative to control; parameters: scale not given: the % may be the effect or the level left
Enterovirus A71 [18] = test: Antiviral activity against pseudotyped FY Enterovirus A71 harboring luciferase reporter gene infected in HEK-293T cells in presence of lysine by Bright-Glo Luciferase Assay; assay type: functional, organism-based
Enterovirus A71 [19] = test: Inhibition of Enterovirus 71 3C protease in presence of ethanolamine
Enterovirus A71 [20] = test: Binding affinity to Enterovirus 71 3C protease assessed as enzyme-compound covalent adduct formation via Cys147 residue after 1 hr by HPLC-ESI/MS analysis
Enterovirus A71 [21] = test: Slow-binding inhibition of Enterovirus 71 3C protease up to 3 uM using NMA-IEALFQGPPK(DNP)FR as substrate by fluorescence method
[22] = Inhibition of Enterovirus 71 E2004104-TW-CDC protease 3C (1549 to 1731 residues) expressed in Escherichia coli BL21(DE3) cells using Dacyl-KRTATVQGPSLDFE-Edans as substrate by fluorescence method; parameters: species or system Enterovirus A71
Enterovirus A71 [23] = test: Antiviral activity against Enterovirus A71 EV71/Shenzhen/120F1/09 infected in human muscular rhabdomyosarcoma cells assessed as reduction in virus-induced cell death incubated for 3 days by CCK-8 assay; assay type: functional, organism-based; conditions: Enterovirus A, EV71/Shenzhen/120F1/09, 72 h
Enterovirus A71 [24] = test: Inhibition of Enterovirus 71 3C protease assessed as induction of rapid equilibrium for enzyme-inhibitor complex formation up to 1.5 uM using NMA-IEALFQGPPK(DNP)FR as substrate by fluorescence method

## Cc1cc(C(=O)N[C@@H](Cc2ccc(F)cc2)C(=O)N[C@H](/C=C/C#N)C[C@@H]2CCCNC2=O)no1
Enterovirus A71 [1]
  inhibition: Active
Enterovirus A71 [2]
  Ratio: > 100
Enterovirus A71 [3]
  Ratio: > 100
Enterovirus A71 [4]
  EC50: 37000 nM

## Cc1cc(C(=O)N[C@@H](Cc2ccc(F)cc2)C(=O)N[C@H](/C=C(\C#N)c2ccc(C(F)(F)F)cc2)C[C@@H]2CCCNC2=O)no1
RD [5]
  Activity: Toxic
RD [6]
  Activity: 100%
Enterovirus A71 [4]
  EC50: 1400 nM

## Cc1cc(C(=O)N[C@@H](Cc2ccc(F)cc2)C(=O)N[C@H](/C=C(\C#N)C(=O)N(C)C(=O)OC(C)(C)C)C[C@@H]2CCCNC2=O)no1
Enterovirus A71 [7]
  Ratio: 1.5
[8]
  inhibition: inactive
Enterovirus A71 [9]
  Activity: Active
Enterovirus A71 [10]
  Activity: 30%
[11]
  inhibition: < 50%
Enterovirus A71 [12]
  inhibition: Active
Enterovirus A71 [13]
  inhibition: inactive
[14]
  Ki: 9.3 nM
[15]
  inhibition: < 50%
Enterovirus A71 [16]
  Activity: Active
Enterovirus A71 [17]
  Activity: Active
Enterovirus A71 [18]
  Activity: Active
Enterovirus A71 [4]
  EC50: 51 nM
Enterovirus A71 [19]
  inhibition: Active

## COC(=O)/C(C#N)=C/[C@H](C[C@@H]1CCCNC1=O)NC(=O)[C@H](Cc1ccc(F)cc1)NC(=O)c1cc(C)on1
[8]
  inhibition: inactive
Enterovirus A71 [9]
  Activity: Active
Enterovirus A71 [10]
  Activity: 50%
[11]
  inhibition: < 50%
Enterovirus A71 [12]
  inhibition: Active
Enterovirus A71 [13]
  inhibition: inactive
[14]
  Ki: 9.4 nM
[15]
  inhibition: < 50%
Enterovirus A71 [16]
  Activity: Active
Enterovirus A71 [20]
  Activity: inactive
Enterovirus A71 [17]
  Activity: 65 to 85%
Enterovirus A71 [18]
  Activity: Active
Enterovirus A71 [4]
  EC50: 53 nM
Enterovirus A71 [19]
  inhibition: Active

## CCN(C(=O)OC(C)(C)C)C(=O)/C(C#N)=C/[C@H](C[C@@H]1CCCNC1=O)NC(=O)[C@H](Cc1ccc(F)cc1)NC(=O)c1cc(C)on1
Enterovirus A71 [21]
  inhibition: Active
[14]
  Ki: 24 nM
Enterovirus A71 [4]
  EC50: 67 nM

## CCOC(=O)/C=C/[C@H](C[C@@H]1CCNC1=O)NC(=O)[C@@H](CC(=O)[C@@H](NC(=O)c1cc(C)on1)C(C)C)Cc1ccc(F)cc1 [RUPINTRIVIR]
[22]
  IC50: 1600 nM
Enterovirus A71 [23]
  EC50: 41 nM

## Cc1cc(C(=O)N[C@@H](Cc2ccc(F)cc2)C(=O)N[C@H](/C=C(\C#N)C(=O)OC(C)(C)C)C[C@@H]2CCCNC2=O)no1
Enterovirus A71 [24]
  inhibition: Active
[14]
  Ki: 6.7 nM
Enterovirus A71 [20]
  Activity: inactive
Enterovirus A71 [17]
  Activity: 65 to 85%
Enterovirus A71 [4]
  EC50: 30 nM
